According to the EternaBench riboswitch data:

System: MS2 coat protein
Assay: apparent Kd, MS2 coat protein; higher = weaker binding; RNA-MaP array; FMN 200 µM where present
In short: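 Stalled E. coli RNA polymerase produced the designs on Illumina sequencing-chip clusters. SNAP-549-labelled MS2 coat protein was added from 0.7 or 1.5 nM, doubling to 3 µM, without and then with constant ligand, in 100 mM Tris-HCl pH 7.5, 80 mM KCl, 4 mM MgCl2, BSA, DTT, yeast tRNA and Tween-20. The apparent Kd is the median of filtered per-cluster fits of green signal normalised to red-channel RNA signal and control-cluster median Fmax.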

[1] = designed as: OFF switch for flavin mononucleotide, no ligand
[2] = ligand present: flavin mononucleotide, designed as: OFF switch for flavin mononucleotide
[3] = designed as: ON switch for flavin mononucleotide, no ligand
[4] = ligand present: flavin mononucleotide, designed as: ON switch for flavin mononucleotide

| Sequence | apparent Kd [1] | apparent Kd [2] | apparent Kd [3] | apparent Kd [4] |
| --- | --- | --- | --- | --- |
| UCCUGGCGAGGAUAUACAAAGAUUUUUUCGUUUUGUUACGAACAUGAGGAUCACCCAUGUAGAAGGUGCUGCUG | 204 nM | 193 nM | – | – |
| UCCUUAGCGGUCAGGAUAUACACCCGUUACUCCUUGUAGAAGGGACAUGAGGAUCACCCAUGUACAGUACAUCU | 22.9 nM | 21 nM | – | – |
| UCCUUGUCCUGAGGAUAUCCGCGGUUCCCAAAAGGAGAAGGCAGGACAUGAGGAUCACCCAUGUACCCAGAAAACGUGCAGAUU | 9.95 nM | 46.8 nM | – | – |
| UCGACCAGCGCCGCUCGAACAUGAGGAUCACCCAUGUACUCCAGAAGGCCGCCCAAGUACGGAGUGGAGGAUAUGGAGGUUCUC | – | – | 39.5 nM | 25.4 nM |
| UCGACCGGAGGAUAUCACGUAAAGUACAUGAGGAUCACCCAUGUGUGAUGACUCGAGUCGUGAGAAGGCCGAUAUG | 76.4 nM | 172 nM | – | – |
| UCGAGUCAUGAGAAGGGCUGAUGUUACAUGAGGAUCACCCAUGUCAUGGGCAGGAUAUCAUUGACACGGCUGUACCUCUCUUAA | – | – | 107 nM | 19.3 nM |
| UCGAUGCUAGGAUAUACUUAUAAAACCACUGUAGAGUCCUCACAUGAGGAUCACCCAUGUAGAAGGAGCAUCUA | 25.9 nM | 46.4 nM | – | – |
| UCGCUGCGAGGAUAUACGUGCGCGCGCGCGCGCGCGCGCGUACAUGAGGAUCACCCAUGUAGAAGGCGCGCUGC | 17.1 nM | 17.1 nM | – | – |
| UCGGCCGCCGUGAGGAUAUGCCCGCGCGCCCGCGGGCAGAAGGCACAUGAGGAUCACCCAUGUCCCGCGGCACU | 15.4 nM | 27.4 nM | – | – |
| UCGGCGCGAGGAUAUACGUUUGCGCUUUUUCGUUUUUGUGUACAUGAGGAUCACCCAUGUAGAAGGCGCGCCGC | 16.4 nM | 19.8 nM | – | – |
| UCGUACAUUCGAGGAUAUCGGUGAUAAAUAAUACGAGAAGGCGAUUGUGGGAAUAACGCCUUAGACAUGAGGAUCACCCAUGUA | – | – | 72.4 nM | 62.6 nM |
| UCGUCCAUGUCAGGAUAUGGCGGUAAAGAAAGGCUAGAAGGGACAUGAGGAUCACCCAUGUGCUCUUACGUGCACGGGCUGCGC | 6.47 nM | 8.18 nM | – | – |
| UCGUUAUAUGAAGGAUAUACUUAACAUGAGGAUCACCCAUGUGGUGUUGUGAGUGAGUGAGUUUAGUAGAAGGUCAAUUCUUUU | 212 nM | 214 nM | – | – |
| UCGUUGUCAGGAUAUCGUUAAUUUAGUUGUUUGUAUUAGUUCGAGAAGGGACAUGAGGAUCACCCAUGUUUGCU | 30.1 nM | 70.9 nM | – | – |
| UCUACGCGAAUCAAGAUGGAUAGCACAUGAGGAUCACCCAUGUAGGAUAUGCUACACAAAGUGUAGCAGAAGGACAAGCGUAGA | 26.5 nM | 38.3 nM | – | – |
| UCUAUAUAGAUUCAUCAAUACAGUAAGGAUAUGAGAUACAUGAGGAUCACCCAUGUGCAUGUGGAUUAGAAGGUACAAUUAACU | 60 nM | 46.3 nM | – | – |
| UCUAUCAGAGGAUAUACAUGAGGAUCACCCAUGUCAGUCGAACGGGAUGGAAGGUUAGGUAGAAGGUUGUAGAU | 39.8 nM | 41.2 nM | – | – |
| UCUCGUUUCGCAGGAUAUGCUGGUCGGUCAUAAACCGGCCACAUGAGGAUCACCCAUGUGCCACAGCAGAAGGGUGACACUAGA | – | – | 543 nM | 59 nM |
| UCUGAUUGGUGAGGAUAUACAUAAUUUAUAACUGUAGAAGGCACAAACCUCAAGACAUGAGGAUCACCCAUGUGGUAUUUAGAU | 285 nM | 475 nM | – | – |
| UCUGCCGCCGUGAGGAUAUGCCCGCGCGCCCGCGGGCAGAAGGCACAUGAGGAUCACCCAUGUCCCGCGGCUUU | 15.1 nM | 39.5 nM | – | – |
| UCUGGUCGAGGAUAUACAAUCGUGCUUCGGCACGUAAGAUCACAUGAGGAUCACCCAUGUAGAAGGUGACCAGA | 27.1 nM | 131 nM | – | – |
| UCUUUACUGGUCAGGAUAUACAUUCGCUACUCCUUGUAGAAGGGACAUGAGGAUCACCCAUGUACUUUACAUUC | 18.5 nM | 19.5 nM | – | – |
| UGAAAUCAUGUAGGAUAUGCAUGGCGAAGCUACGCAGAAGGACAUGAGGAUCACCCAUGUUAUAGCUACCCAGUUUGGUGGCAA | 49.8 nM | 151 nM | – | – |
| UGAAAUCAUGUAGGAUAUGCAUGGCGAAGCUACGCAGAAGGACAUGAGGAUCACCCAUGUUCUAGCUACCGAGUACGGUGGCAA | 23.1 nM | 121 nM | – | – |
| UGAACUAUGUAGAAGGCCCACAUUAAUAUGUAGGGAGGAUAUACAUGAGGAUCACCCAUGUAAAGAGCAAGAGGAUUUAACAGA | 10.3 nM | 21.7 nM | – | – |
| UGAACUAUGUAGAAGGCCCGCAUGAAAAUGACGGGAGGAUAUACAUGAGGAUCACCCAUGUGAAGAGCAAGAGGGUUUAACAGA | 282 nM | 163 nM | – | – |
| UGAAUAAUGUUAGGAUAUACAUGAGGAAUCCUCGUAGAAGGAACAUGACAUGAGGAUCACCCAUGUAGCGCUCAGAAGAGCGCA | – | – | 140 nM | 135 nM |
| UGAAUGUGAGGAUAUGGUGAGUAGUGCCUGAGCGCUGCUCACCAGAAGGCACAUGAGGAUCACCCAUGUACUUG | 66.9 nM | 215 nM | – | – |

| Sequence | apparent Kd [1] | apparent Kd [2] | apparent Kd [3] | apparent Kd [4] |
| --- | --- | --- | --- | --- |
| UGACUGAUAUAGAAGGGUAUGUGGGAAUUACAUGAGGAUCACCCAUGUUUUAUAGGAUAUGUAUAUAGAAUUUAAUCAAGUUUA | 40.5 nM | 37.1 nM | – | – |
| UGACUGCGUAGAAUUAGCAGCUGACAGGAUAUGACAUGAGGAUCACCCAUGUGAAAUAAGAAGAGUCAGAAGGGUCACGACACA | 9.51 nM | 8.79 nM | – | – |
| UGAGACCUCACAGGAUAUGCUGGACUUUGUCCAGCAGAAGGGUGAAAACAUGAGGAUCACCCAUGUAUGGUCUCCAAAUUUAAU | – | – | 164 nM | 12.7 nM |
| UGAGGACAUGAGGAUCACCCAUGUAAGGAUAUGCGGAGAGUUUGGAGAGGUUGAGGAGGCAGAAGGUACAGGAU | 89.5 nM | 58.5 nM | – | – |
| UGAUAACAUGAGGAUCACCCAUGUCAGGAUAUAAAUUGAGCUCCUUGGACGCCACCGUUUAGAAGGGACGCAUG | 23.7 nM | 22.7 nM | – | – |
| UGAUAACAUGUAGGAUAUCCAGCAUUGACCAUCGGAGAAGGACAUGAGGAUCACCCAUGUACCGAUACAAUGGAAUAAGGGAAU | 15.5 nM | 17.9 nM | – | – |
| UGAUAACAUGUAGGAUAUGCAGCAUUGACCAUUGCAGAAGGACAUGAGGAUCACCCAUGUACCGAUACAAUGGGAUCACGCAAU | 15.3 nM | 18.5 nM | – | – |
| UGAUAGGACAGAGGAUAUACAGAUAGGAUCUACUAUCAAACAAUCCUCACAUGAGGAUCACCCAUGUAGAAGGCUGUCCUAUCU | 106 nM | 888 nM | – | – |
| UGAUAGGACAGAGGAUAUACGUGCUGGAGAUACUAGCAAAGUAUCUUGACAUGAGGAUCACCCAUGUAGAAGGCUGUCCUAUCU | 16.9 nM | 89.2 nM | – | – |
| UGAUCAAAUGUCAGGAUAUGCUGUUGGAAACAACAGCAGAAGGGACAUGAGGAUCACCCAUGUCUUGUCGAUUU | 21.4 nM | 112 nM | – | – |
| UGCACAUGAGGAUCACCCAUGUAUUGUUCGGUUAAUAGAAGUGAGGAUAUGCAUAAAAUAAGGUAGCAGAAGGCACAGGAUUCA | – | – | 23.9 nM | 25.4 nM |
| UGCAUGCUAGGAUAUACGAAACAUUAGGGUUCUUCGUAUGAACAUGAGGAUCACCCAUGUAGAAGGAGCGUGCU | 35.5 nM | 191 nM | – | – |
| UGCAUGCUAGGAUAUACGAAACAUUAGGGUUCUUUGUGUGAACAUGAGGAUCACCCAUGUAGAAGGAGCGUGCU | 151 nM | 38.5 nM | – | – |
| UGCAUGUAAGGAUAUGCAUCCGCCGACGUCCCGGCGGCACAGCAGAAGGUACAUGAGGAUCACCCAUGUGUCCC | 28.8 nM | 155 nM | – | – |
| UGCUGGUGACAGCAUCCAUCAAAACAUGAGGAUCACCCAUGUAGAAGGCUGUACGGUUACCGUACAGAGGAUAUACAAUGAUGG | 7.27 nM | 8.69 nM | – | – |
| UGGAAAUGCGAGAAGGACAUGAGGAUCACCCAUGUAGGAUAUCGACCUAGGUGCAGAUCGUUAUAGGAUCUCUUCGCUUGUAGG | – | – | 16.5 nM | 7.08 nM |
| UGGAUCAAUACAGGAUAUGGUGACGCACAUGAGGAUCACCCAUGUCCGCAGCGUGCUCAGCACGCCCAGAAGGGUAUUGACUCG | – | – | 731 nM | 88.8 nM |
| UGGAUCAUCGGAGGAUAUCAUGUAGAUACAUGAGGAUCACCCAUGUCGAUGGAGACAUCGGAGAUUGAGAAGGCCGAUGAUCCU | – | – | 543 nM | 30.9 nM |
| UGGAUGGUAUGAGGAUAUGCGCGUGAAACGCGCGCAGAAGGCAUGUCAAUAGACAUGAGGAUCACCCAUGUACUAUCCAUCCAA | – | – | 114 nM | 9.65 nM |
| UGGAUGUAAGAGAAGGAGGACUUCAUGAGGAUCACCCAUGUGUUAGUACUUAGGAUAUUUGACAACAUGAGGAUCACCCAUGUC | – | – | 75.6 nM | 67.8 nM |
| UGGAUGUAGGAGAAGGAGGACUUCAUGAGGAUCACCCAUGUGUUAGUACUUAGGAUAUUUGACAACAUGAGGAUCACCCAUGUG | – | – | 105 nM | 96.4 nM |
| UGGGAACGAGGAUAUCGAUGGUGGAACAUGAGGAUCACCCAUGUAUGAGAUAGUGUAGGGCGAGAAGGCGUUAAGU | 94.8 nM | 66.5 nM | – | – |
| UGGGCCCGAACAGGAUAUGUAACCAGUCCCUCACAUGAGGAUCACCCAUGUCCAAGGGCUCGAAGGCAGAAGGGUUAAGGCUGU | – | – | 740 nM | 138 nM |
| UGGGUGGUAUGAGGAUAUGCGCGCGAAACGCGCGCAGAAGGCAUGUCAAUAGACAUGAGGAUCACCCAUGUAUUAUCCAUCCAA | – | – | 412 nM | 28.3 nM |
| UGGGUGGUCCGAGGAUAUGUCACAUGAGGAUCACCCAUGUAAAACCAAGAGACAGAAGGCGGACAUAGACGCCCAAUUGCGCUC | – | – | 30.7 nM | 5.03 nM |
| UGGUAACAUGAGGAUCACCCAUGUCAGGAUAUCAGGAAGAGGAGAGGAGAGGAGAAGAUGAGAAGGGACUAUAU | 27.2 nM | 21.9 nM | – | – |
| UGGUACAUCGGAGGAUAUCAUGUAAAUACAUGAGGAUCACCCAUGUCGAUGGAGACAUCGGAGAUUGAGAAGGCCGAUGUACCG | – | – | 166 nM | 8.66 nM |
